Source: PubChem
A selection: hits, their analogues and other compounds. The true share with any hit is near 1.6%.
proCasp7 act – activates human procaspase-7, counter-screen for procaspase-3 activators. P55210. activation, % at 8.5 µM. recombinant procaspase-7, Ac-DEVD-pNA absorbance 405 nm; D23A/D198A/D206A triple mutant, cannot self-cleave; scale: DMSO 0, 5 µM enzyme 100. hit rate 0.093% among 330,000. AID 463210;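 active means percent activation above the screen-wide mean plus 3 SD, cut at about 25% in these data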
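Material: Procaspase-7 triple mutant (PC-7 D3A) | Quantity: 2 µM procaspase-7 mutant as dispensed | Reagent: DEVD-pNA substrate | Times: 1 h preincubation, 2 h reaction | Technique: 405 nm absorbance of p-nitroaniline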
procasp3 activ – activates human procaspase-3. P42574. recombinant procaspase-3 D3A, Ac-DEVD-pNA absorbance 405 nm. activation, % at 8.5 µM. hit rate 0.11% among 330,000. AID 463141;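 active means activation above the mean of all tested compounds plus 3 SD, cut at about 21% in these data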;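 further: 0% = DMSO alone and 100% = DMSO wells spiked with extra 5 µM PC-3 D3A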
Target sequence (P42574 whole entry D9A/D28A/D175A): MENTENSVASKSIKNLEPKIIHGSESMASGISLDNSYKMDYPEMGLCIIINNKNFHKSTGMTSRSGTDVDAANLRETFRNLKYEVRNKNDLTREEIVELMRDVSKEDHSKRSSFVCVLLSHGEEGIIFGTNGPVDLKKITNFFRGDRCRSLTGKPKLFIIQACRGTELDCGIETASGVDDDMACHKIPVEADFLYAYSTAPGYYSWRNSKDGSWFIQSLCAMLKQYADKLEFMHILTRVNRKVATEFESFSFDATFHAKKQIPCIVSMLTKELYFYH
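Technique: 405 nm absorbance of p-nitroaniline, reads at 0 and 120 min; Test system: Procaspase-3 D3A mutant; Incubation: 1 h enzyme-compound preincubation, then 2 h substrate reaction, 25 °C; Repeats: singlicate, each compound tested once; Benchmarks: low control DMSO wells, high control DMSO plus 5 µM PC-3 D3A.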
Neddylation inh – blocks human cullin neddylation. TR-FRET cullin neddylation, biochemical. hit rate 0.58% among 360,000. calls only at 25 µM. P61081+Q13564. AID 651699; in the data active means inhibition above about 36%
KLK7 zymogen act – activators of human kallikrein-7 zymogen. purified proKLK7, EDANS-DABCYL substrate fluorescence; 100% is mature enzyme control, 0% vehicle. activation, % at 7 µM. hit rate 0.9% among 370,000. AID 652039;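 active means activation above the mean of all tested compounds plus 3 SD, computed per campaign excluding outliers beyond control limits, cut at about 13% in these data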
Target sequence (P49862 whole entry, looked up): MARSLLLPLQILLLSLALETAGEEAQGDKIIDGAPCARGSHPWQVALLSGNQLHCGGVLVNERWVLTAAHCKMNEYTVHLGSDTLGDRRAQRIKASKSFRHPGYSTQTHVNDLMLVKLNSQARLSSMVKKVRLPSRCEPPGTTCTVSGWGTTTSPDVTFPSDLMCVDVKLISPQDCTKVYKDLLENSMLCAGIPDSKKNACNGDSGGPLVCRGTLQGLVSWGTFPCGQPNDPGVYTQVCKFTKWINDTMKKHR
Neddyl conf – confirmation of human cullin neddylation inhibitors; shares compounds with Neddylation inh; TR-FRET cullin neddylation biochemical assay; calls only at 25 µM; hit rate 13% among 1,800; in the data active means inhibition above about 40%;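 further: neddylation substrate is the cullin 1 ring ligase complex with SKP2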
Active calls of the source: *; i = inactive; · = no result shown; + = active, no number.

SMILES	proCasp7 act	procasp3 activ	Neddylation inh	KLK7 zymogen act	Neddyl conf
CCN(CC)C(=O)C1CCCN(C(=O)Nc2ccc3nsnc3c2)C1 (stereo not given)	3	-2	·	19*	·
COc1ccccc1Cn1c(=O)oc2ccccc21	·	·	i	1	·
CCN(CC)C(=O)CC[C@@H]1CC[C@]2(CCCN(Cc3cccc4ccccc34)C2)O1	·	·	·	0	·
CCCCc1cc(=O)oc2cc(OCC(=O)N3CCOCC3)ccc12	-12	1	i	0	·
COc1ccc(C2=Cc3ccccc3C(CC(=O)C3CC3)N2c2ccc(-c3cc(OC)c(OC)c(OC)c3)cc2)cc1 (stereo not given)	·	·	+	3	i
Cc1cc(C)c(C)c(OCC(O)CN2CCN(c3ccccn3)CC2)c1 (stereo not given)	11	5	i	0	·
COc1ccc(-c2ccc(-c3nnc(Cc4ccc(OC)c(OC)c4)o3)cc2)cc1	14	9	+	-1	i
CCOCCCNc1c2c(nc3cc(-c4ccc(F)cc4)nn13)CCC2	4	-3	i	1	·
COc1ccc2c(C(=O)CN3CCSCC3)c[nH]c2c1	2	2	+	0	i
COc1ccc(/C=N/NC(=O)c2cccs2)c2ccccc12	5	-1	+	0	i
COc1ccccc1-n1c(C)cc(/C=C2/C(=N)N3C(=NC2=O)SN=C3S(C)(=O)=O)c1C	-8	-11	+	1	·
COc1cc(NC(=O)COc2ccccc2[N+](=O)[O-])ccc1NC(=O)c1cccs1	·	·	i	1	·
Cc1ccc2c(c1)-n1c(nc3ccccc3c1=O)C(CC(C)C)NC2=O (stereo not given)	-5	3	·	0	·
c1cnc(SCC2CCCCC2)c(-c2nc3ccccc3[nH]2)c1	·	·	·	0	·
C/C=C/c1cnc2c(c1)C(=O)N([C@H](C)CO)C[C@H](C)[C@@H](CN(C)C(=O)CN1CCOCC1)O2	·	·	i	-1	·
CC(C)(C)C(=O)N1CCC[C@]2(CC[C@H](CCC#N)O2)C1	·	·	·	-1	·
Nc1ccc(C(=O)N/N=C/c2cn(Cc3cccc(F)c3)c3ccccc23)cc1	·	·	+	-1	i
COc1ccc(OC)c(C=NNC(=O)c2ccccc2NS(=O)(=O)c2cccs2)c1	5	-8	+	5	·
O=C(N/N=C/c1ccc(N2CCOCC2)s1)c1ccc(NS(=O)(=O)c2cccs2)cc1	-6	-7	+	-24	+
O=[N+]([O-])c1ncccc1OCc1ccc(Br)cc1F	0	0	i	0	·
C1=C(c2ccccc2)Nc2ncnn2C1c1ccccc1 (stereo not given)	1	8	·	7	·
COc1cccc(C(=O)NCC(=O)N2CCN(c3ccc(C(F)(F)F)cn3)CC2)c1	·	·	i	0	·
Cc1ccc(-c2c(C#N)c(N)nc3c2CCCC3)o1	7	2	+	-2	i
CN1CCC(C(=O)N2CCCC(C(=O)c3ccc4c5c(cccc35)CC4)C2)CC1 (stereo not given)	-1	9	+	11	i
CN1CCN(C(=O)c2ccc3nc(-c4ccccc4)c(-c4ccccc4)nc3c2)CC1	3	4	+	5	·
SMILES	proCasp7 act	procasp3 activ	Neddylation inh	KLK7 zymogen act	Neddyl conf
OC(c1ccc(F)cc1)c1ncc(-c2cccc3ccccc23)[nH]1 (stereo not given)	·	·	+	0	i
CCOc1ccc(/C=N/NC(=O)c2cc3c(OC)cccc3[nH]2)cc1	-1	0	+	-9	i
Clc1ccccc1-c1cccc2nccn12	·	·	·	1	·
CC(C)C[C@@H](CSc1ccccc1)N1CCN(CCc2ccccc2)CCC1=O	7	4	+	0	i
CCOC(=O)CNC(=O)CSc1nnc(-c2ccccc2)n1CC	·	·	·	1	·
CCN(CC)c1ccc(/C=N/NC(=O)Nc2ccccc2)cc1	1	2	i	-6	·
CCCN1C(=O)c2ccccc2NC1c1ccc(OC)cc1OC (stereo not given)	4	-3	·	10	·
CCCn1cc(C(=O)N(C)C2CCCN(Cc3ccccc3F)C2)c(C)n1 (stereo not given)	-1	7	i	0	·
Cc1cc(C)c(C(=O)NC2CCCc3c2cnn3-c2ccc(C)c(C)c2)c(=O)[nH]1 (stereo not given)	8	13	i	0	·
Cn1c(=O)c2cc(NC(=O)NCc3ccccc3)ccc2n1Cc1ccc(Cl)cc1	·	·	·	-14	·
COc1ccc(/C=C/C(=O)N(Cc2cccs2)C2CCS(=O)(=O)C2)cc1 (stereo not given)	11	4	i	0	·
COc1ccc(CNC2CCCc3ccccc32)c(OC)c1 (stereo not given)	·	·	i	0	·
COCCN(C(=O)COC(=O)c1cc2ccccc2cc1OC)c1c(N)n(Cc2ccccc2)c(=O)[nH]c1=O	6	10	+	4	+
COc1ccc(-c2cc(=O)c3cc(OC)ccc3o2)cc1	6	8	·	3	·
O=C(CN1C(=O)/C(=C\c2ccccc2Cl)Oc2ccccc21)NCc1cccnc1	14	0	·	-82	·
Nc1nnnn1/N=C/c1ccc(O)cc1	6	-3	i	-6	·
FC(F)C(F)(F)Oc1cccc(Nc2nccn3c(-c4cccc5ccccc45)cnc23)c1	·	·	+	-7	i
O=C(Oc1ccc(/C=N/NC(=O)c2ccccc2O)cc1)c1ccccc1	-3	-9	+	0	i
CN1CCCCc2c1nc1c(c2N)CCCC1	2	5	+	0	i
COc1ccccc1CNC(=O)N(CCc1c(C)[nH]c2ccccc12)Cc1cccs1	·	·	·	0	·
Cc1cc(C)c2nc(N3CCN(C)CC3)c(C#N)cc2c1	-1	1	+	6	i
COc1cc(C(=O)NC2CCN(C)CC2)ccc1Nc1ncc2c(n1)N(CCc1ccccc1)CCC(=O)N2C	·	·	+	0	i
O=C(Nc1ccccc1Br)c1ccc(OC(=S)N2CCOCC2)cc1	0	-1	i	0	·
CSc1ccc(/C=N/n2nnnc2N)cc1	-4	7	+	2	+
NC(=O)c1nsc(C(=O)N(c2ccccc2)C(C(=O)NCC2CCCO2)c2cccs2)c1N (stereo not given)	-1	2	+	0	i
COc1ccccc1C(=O)NC(=O)CSc1nnc2ccccn12	6	-7	+	1	i
Cc1ccc(NS(=O)(=O)c2cccs2)nc1	9	-3	+	6	i
Cc1cccc(NS(=O)(=O)c2cccs2)n1	0	10	+	1	i
